In publication PMC5600292 (Biochimica et biophysica acta, 2017):
Read-outs that look alike come from different tables or passages of the source.

B1: FXIII V34: full-length recombinant FXIII-A V34 expressed in E. coli (protein, UniProt P00488 1-732, looked up)
chain: MSETSRTAFGGRRAVPPNNSNAAEDDLPTVELQGVVPRGVNLQEFLNVTSVHLFKERWDTNKVDHHTDKYENNKLIVRRGQSFYVQIDFSRPYDPRRDLFRVEYVIGRYPQENKGTYIPVPIVSELQSGKWGAKIVMREDRSVRLSIQSSPKCIVGKFRMYVAVWTPYGVLRTSRNPETDTYILFNPWCEDDAVYLDNEKEREEYVLNDIGVIFYGEVNDIKTRSWSYGQFEDGILDTCLYVMDRAQMDLSGRGNPIKVSRVGSAMVNAKDDEGVLVGSWDNIYAYGVPPSAWTGSVDILLEYRSSENPVRYGQCWVFAGVFNTFLRCLGIPARIVTNYFSAHDNDANLQMDIFLEEDGNVNSKLTKDSVWNYHCWNEAWMTRPDLPVGFGGWQAVDSTPQENSDGMYRCGPASVQAIKHGHVCFQFDAPFVFAEVNSDLIYITAKKDGTHVVENVDATHIGKLIVTKQIGGDGMMDITDTYKFQEGQEEERLALETALMYGAKKPLNTEGVMKSRSNVDMDFEVENAVLGKDFKLSITFRNNSHNRYTITAYLSANITFYTGVPKAEFKKETFDVTLEPLSFKKEAVLIQAGEYMGQLLEQASLHFFVTARINETRDVLAKQKSTVLTIPEIIIKVRGTQVVGSDMTVTVEFTNPLKETLRNVWVHLDGPGVTRPMKKMFREIRPNSTVQWEEVCRPWVSGHRKLIASMSSDSLRHVYGELDVQIQRRPSM
modifications: full-length

Assays:
[1] = target: T1, human recombinant thrombin I174A (Homo sapiens, UniProt P00734, I542A); test: HPLC-based kinetic assay of FXIII AP hydrolysis, I174A thrombin; format: biochemical; details: for kcat/Km / Km / kcat: I174A IIa, HPLC assay, pH 7.4, 25 °C, average of at least three independent experiments ± SEM; for Km / kcat: SEM
Method in brief: (§1)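 Synthetic Ac-/-NH2 FXIII (28–41) AP peptides (V34, L34, F34, W34, Y34) were used at 75–2500 µM final in 50 mM H3PO4, 100 mM NaCl, 0.1% PEG, pH 7.4, 25 °C. Recombinant human thrombin (6 nM–1 µM) started the reaction; aliquots were quenched with 12.5% H3PO4, keeping hydrolysis below 17% in 30 min. The (28–37) product was quantified by RP-HPLC against calibration curves. Initial velocities were fitted to V = Vmax/(1+Km/[S]), kcat taken from thrombin concentration, in triplicate.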

[2] = target: T2, human recombinant thrombin wild-type (WT) (Homo sapiens, UniProt P00734); test: HPLC-based kinetic assay of thrombin-catalyzed hydrolysis of FXIII; format: biochemical; details: WT IIa, pH 7.4, 25 °C, average of at least three independent experiments ± SEM
Method in brief: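 Recombinant human thrombin hydrolysed acetylated, amidated FXIII (28–41) activation peptides with V, L, F, W or Y at position 34 (final 75–2500 µM). Reactions ran at 25 °C in 50 mM H3PO4, 100 mM NaCl, 0.1% PEG, pH 7.4, with 6 nM–1 µM thrombin, and kept <17% hydrolysis in 30 min. Timed aliquots were quenched with 12.5% H3PO4. The (28–37) product was quantified by C18 RP-HPLC against calibration curves, giving initial velocities. These were fit to V = Vmax/(1 + Km/[S]), and kcat came from thrombin concentration. Runs were in triplicate.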

[3] = target: T3, human recombinant thrombin L99A (Homo sapiens, UniProt P00734, L459A); test: HPLC-based kinetic assay of FXIII AP hydrolysis, L99A thrombin; format: biochemical; details: L99A IIa, HPLC assay, pH 7.4, 25 °C, average of at least three independent experiments ± SEM
Method in brief: as §1

[4] = target: human recombinant thrombin W60dA (Homo sapiens, UniProt P00734, W413A); details: W60dA IIa, mean ± SEM, cited from earlier work; for Km / kcat: SEM
[5] = target: T1, human recombinant thrombin I174A; details: cited from earlier work; for Km / kcat / kcat/Km: I174A IIa, mean ± SEM; for Km / kcat: SEM
[6] = target: T3, human recombinant thrombin L99A; details: cited from earlier work; for Km / kcat / kcat/Km: L99A IIa, mean ± SEM; for Km / kcat: SEM
[7] = target: human recombinant thrombin W215A (Homo sapiens, UniProt P00734, W590A); details: cited from earlier work; for Km / kcat / kcat/Km: W215A IIa, mean ± SEM; for Km / kcat: SEM; for fold reduction of kcat/Km relative to WT thrombin: prior studies
[8] = target: T2, human recombinant thrombin wild-type (WT); details: WT IIa, mean ± SEM, cited from earlier work; for Km / kcat: SEM
[9] = test system: human recombinant thrombin Y60aA; details: cited from earlier work; for Km / kcat / kcat/Km: Y60aA IIa, mean ± SEM; for Km / kcat: SEM; for fold decrease in kcat relative to WT thrombin / fold increase in Km relative to WT thrombin: Y60aA thrombin
[10] = target: human recombinant thrombin W215A/E217A (WE) (Homo sapiens, UniProt P00734, E592A/W590A); details: cited from earlier work; for Km / kcat / kcat/Km: WE (W215A/E217A) IIa, mean ± SEM; for Km / kcat: SEM; for fold decrease in Km relative to WT thrombin: WE thrombin
[11] = test system: WT recombinant human thrombin; test: Gel electrophoresis; format: biochemical; details: 1 µM FXIII variant, 30 nM thrombin, 37°C
Method in brief: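 Full-length FXIII-A V34X variants were expressed GST-tagged in E. coli BL21(DE3) Gold by auto-induction, then freed from the tag by on-column PreScission digestion. 1 µM variant was incubated with 30 nM WT recombinant human thrombin at 37°C. Aliquots were taken at 1–30 min, quenched with 6 µM PPACK plus reducing buffer, and frozen at −80°C. Samples ran on 8% SDS-PAGE with Coomassie stain; densitometry followed the 83 kDa intact and 79 kDa cleaved bands.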

Molecule	kcat/Km [1]	Km [1]	kcat [1]	Km [4]	kcat [4]	kcat/Km [4]	Km [5]	Km [6]	kcat [6]	kcat/Km [6]	fold decrease in kcat relative to WT thrombin ([6]; L99A thrombin)	Km [7]	kcat [7]	kcat/Km [7]	Km [8]	kcat [8]	kcat/Km [8]	Km [10]	kcat [10]	kcat/Km [10]	further results
Ac-TVELQGYVPRGVNL-NH2 [FXIII (28–41) Y34 AP]	3300 ± 2000 M⁻¹ s⁻¹	349 ± 120 µM	1.17 ± 0.16 s⁻¹	–	–	–	–	–	–	–	–	–	–	–	–	–	–	–	–	–	fold decrease in Km relative to WT thrombin ([1]; I174A thrombin, current work): 1.4 fold; fold decrease in kcat relative to WT thrombin ([1]; I174A thrombin, current work): 2 fold; kcat/Km [2]: 4600 ± 900 M⁻¹ s⁻¹; Km ([2]; SEM): 484 ± 88 µM; kcat ([2]; SEM): 2.23 ± 0.18 s⁻¹; kcat/Km [3]: 39000 ± 9800 M⁻¹ s⁻¹; Km ([3]; SEM): 347 ± 80 µM; kcat ([3]; SEM): 13.5 ± 1.4 s⁻¹
Ac-TVELQGLVPRGVNL-NH2 [FXIII (28–41) L34 AP]	–	–	–	1000 ± 201 µM	5.07 ± 0.021 s⁻¹	5100 ± 1000 M⁻¹ s⁻¹	1110 ± 247 µM	1930 ± 354 µM	5.94 ± 0.02 s⁻¹	3100 ± 200 M⁻¹ s⁻¹	3–4 fold	3620 ± 470 µM	5.31 ± 0.002 s⁻¹	1500 ± 200 M⁻¹ s⁻¹	315 ± 42 µM	22.9 ± 0.003 s⁻¹	73000 ± 1200 M⁻¹ s⁻¹	142 ± 28 µM	0.052 ± 0.003 s⁻¹	370 ± 100 M⁻¹ s⁻¹	kcat [5]: 10.2 ± 0.04 s⁻¹; kcat/Km [5]: 9100 ± 2000 M⁻¹ s⁻¹; fold decrease in kcat relative to WT thrombin ([5]; I174A thrombin): 2 fold; fold advantage in kcat/Km relative to V34 ([6]; L99A thrombin): 7 fold; Km [9]: 696 ± 116 µM; kcat [9]: 0.37 ± 0.012 s⁻¹; kcat/Km [9]: 530 ± 120 M⁻¹ s⁻¹; fold decrease in kcat relative to WT thrombin [9]: 54 to 61 fold; fold increase in Km relative to WT thrombin [9]: 2 fold; fold decrease in Km relative to WT thrombin [10]: 2 fold
Ac-TVELQGVVPRGVNL-NH2 [FXIII (28–41) V34 AP]	–	–	–	1380 ± 422 µM	0.86 ± 0.046 s⁻¹	630 ± 190 M⁻¹ s⁻¹	204 ± 36 µM	2070 ± 414 µM	0.89 ± 0.07 s⁻¹	430 ± 100 M⁻¹ s⁻¹	3–4 fold	2370 ± 372 µM	5.53 ± 0.017 s⁻¹	2300 ± 700 M⁻¹ s⁻¹	298 ± 42 µM	2.57 ± 0.005 s⁻¹	8600 ± 1000 M⁻¹ s⁻¹	745 ± 98 µM	0.117 ± 0.008 s⁻¹	160 ± 20 M⁻¹ s⁻¹	kcat [5]: 5.37 ± 0.01 s⁻¹; kcat/Km [5]: 26000 ± 100 M⁻¹ s⁻¹; fold increase in kcat relative to WT thrombin ([5]; I174A thrombin): 2 fold; fold reduction of kcat/Km relative to WT thrombin ([7]; W215A thrombin): 4 fold; Km [9]: 678 ± 120 µM; kcat [9]: 0.048 ± 0.0032 s⁻¹; kcat/Km [9]: 71 ± 13 M⁻¹ s⁻¹; fold decrease in kcat relative to WT thrombin [9]: 54 to 61 fold; fold increase in Km relative to WT thrombin [9]: 2 fold
Ac-TVELQGFVPRGVNL- NH2 [FXIII (28–41) F34 AP]	6600 ± 690 M⁻¹ s⁻¹	920 ± 88 µM	6.08 ± 0.25 s⁻¹	435 ± 98 µM	1.46 ± 0.15 s⁻¹	3400 ± 800 M⁻¹ s⁻¹	–	570 ± 125 µM	2.71 ± 0.3 s⁻¹	4800 ± 120 M⁻¹ s⁻¹	2 fold	437 ± 81 µM	1.97 ± 0.14 s⁻¹	4500 ± 900 M⁻¹ s⁻¹	442 ± 93 µM	6.27 ± 0.54 s⁻¹	14000 ± 3000 M⁻¹ s⁻¹	190 ± 43 µM	0.07 ± 0.007 s⁻¹	360 ± 80 M⁻¹ s⁻¹	fold decrease in kcat relative to WT thrombin ([7]; W215A thrombin): 3 fold; fold reduction of kcat/Km relative to WT thrombin ([7]; W215A thrombin): 3 fold; fold decrease in Km relative to WT thrombin [10]: 2 fold
B1	–	–	–	–	–	–	–	–	–	–	–	–	–	–	–	–	–	–	–	–	time at which cleavage started to be visible ([11]; SDS-PAGE): 2 min; cleavage of full-length FXIII by thrombin at 10 min ([11]; SDS-PAGE densitometry): 50%; time to full cleavage of full-length FXIII ([11]; SDS-PAGE densitometry): ~30 min
